According to ChEMBL document CHEMBL3992536, “Discovery of a Novel Series of Orally Bioavailable and CNS Penetrant Glucagon-like Peptide-1 Receptor (GLP-1R) Noncompetitive Antagonists Based on a 1,3-Disubstituted-7-aryl-5,5-bis(trifluoromethyl)-5,8-dihydropyrimido[4,5-d]pyrimidine-2,4(1H,3H)-dione Core” (J Med Chem, 2017):
Calls of active or inactive are those of the source. The calls are words filed in the database; no cut-off is given here.

What was measured:
[1] = target: T1, Glucagon-like peptide 1 receptor (Homo sapiens, UniProt P43220); test: Antagonist activity at human GLP-1R expressed in TREx293 cells co-expressing cAMP sensitive luciferase assessed as inhibition of GLP1 (7 to 36 residues) amide-induced cAMP accumulation after 90 mins by GloSensor cAMP assay; assay type: functional, cell-based
T1 sequence (P43220 whole entry, the tested form may be a part): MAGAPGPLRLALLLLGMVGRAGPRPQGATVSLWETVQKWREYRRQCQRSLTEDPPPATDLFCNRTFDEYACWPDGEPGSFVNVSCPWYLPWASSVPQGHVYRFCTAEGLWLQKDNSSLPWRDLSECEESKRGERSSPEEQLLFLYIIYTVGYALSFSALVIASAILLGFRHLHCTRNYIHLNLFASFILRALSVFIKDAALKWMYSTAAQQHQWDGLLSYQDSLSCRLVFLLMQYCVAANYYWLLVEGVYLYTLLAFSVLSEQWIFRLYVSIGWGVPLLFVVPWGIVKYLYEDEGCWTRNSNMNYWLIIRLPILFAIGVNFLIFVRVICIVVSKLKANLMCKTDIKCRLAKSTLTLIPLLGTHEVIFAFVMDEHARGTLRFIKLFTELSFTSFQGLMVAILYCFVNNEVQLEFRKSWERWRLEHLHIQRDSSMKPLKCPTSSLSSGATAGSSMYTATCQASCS
Procedure, shortened: (§1)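 GloSensor cAMP luminescence read-out in TREx293 HEK cells expressing GLP-1R. IC50 and pIC50 come from the concentration–response curves. n = 3, reported as average ± SEM.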

[2] = target: T1, Glucagon-like peptide 1 receptor; test: Antagonist activity at human GLP-1R expressed in TREx293 cells co-expressing cAMP sensitive luciferase assessed as inhibition of exendin-4-induced cAMP accumulation after 90 mins by GloSensor cAMP assay; assay type: functional, cell-based; procedure, shortened: as §1
[3] = target: T1, Glucagon-like peptide 1 receptor; test: Antagonist activity at human GLP-1R expressed in TREx293 cells co-expressing cAMP sensitive luciferase assessed as inhibition of GLP1 (7 to 36 residues) amide-induced cAMP accumulation after 90 mins by GloSensor cAMP assay relative to GLP-1; assay type: functional, cell-based
Procedure, shortened: (§2)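 TREx293 HEK cells expressing GLP-1R, GloSensor cAMP read-out. The minimum response is expressed as % of the GLP-1 response (GLP-1 min). n = 3, average ± SEM.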

[4] = target: T1, Glucagon-like peptide 1 receptor; test: Antagonist activity at human GLP-1R expressed in TREx293 cells co-expressing cAMP sensitive luciferase assessed as inhibition of exendin-4-induced cAMP accumulation after 90 mins by GloSensor cAMP assay relative to GLP-1; assay type: functional, cell-based; procedure, shortened: as §2
[5] = Plasma clearance in Sprague-Dawley rat at 1 mg/kg, iv or 3 mg/kg via oral gavage by LC-MS/MS analysis; assay type: ADME, organism-based
Procedure, shortened: (§3)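 Rat PK study with dosing at 1 mg/kg iv and 3 mg/kg po. The study reports plasma clearance (mL min⁻¹ kg⁻¹), t1/2 (min), Vss (L/kg) and oral bioavailability F (%).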

[6] = Half life in Sprague-Dawley rat at 1 mg/kg, iv or 3 mg/kg via oral gavage by LC-MS/MS analysis; assay type: ADME, organism-based; settings: in vivo; procedure, shortened: as §3
[7] = Volume of distribution at steady state in Sprague-Dawley rat at 1 mg/kg, iv or 3 mg/kg via oral gavage by LC-MS/MS analysis; assay type: ADME, organism-based; settings: in vivo, read-out: Vdss; procedure, shortened: as §3
[8] = Oral bioavailability in Sprague-Dawley rat at 3 mg/kg via gavage by LC-MS/MS analysis; assay type: ADME, organism-based; settings: in vivo; procedure, shortened: as §3
[9] = target: Glucagon receptor (Homo sapiens, UniProt P47871); test: Antagonist activity at glucagon receptor (unknown origin)
Chain of Glucagon receptor (P47871 whole entry, the tested form may be a part): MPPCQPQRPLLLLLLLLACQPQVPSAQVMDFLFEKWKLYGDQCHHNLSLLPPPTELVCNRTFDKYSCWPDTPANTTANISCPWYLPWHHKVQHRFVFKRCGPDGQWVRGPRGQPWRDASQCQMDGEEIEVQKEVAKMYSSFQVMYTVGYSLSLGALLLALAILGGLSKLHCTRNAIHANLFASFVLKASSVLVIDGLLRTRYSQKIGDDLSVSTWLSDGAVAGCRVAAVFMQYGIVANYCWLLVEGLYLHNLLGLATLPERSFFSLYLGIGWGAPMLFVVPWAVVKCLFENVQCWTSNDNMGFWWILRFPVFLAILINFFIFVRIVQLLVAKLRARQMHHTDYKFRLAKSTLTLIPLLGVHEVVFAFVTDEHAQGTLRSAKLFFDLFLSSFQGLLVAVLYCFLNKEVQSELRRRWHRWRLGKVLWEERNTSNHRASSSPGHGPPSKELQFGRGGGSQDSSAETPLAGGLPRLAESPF

[10] = target: T1, Glucagon-like peptide 1 receptor; test: Non-competitive antagonism/negative allosteric modulation of human GLP-1R expressed in TREx293 cells co-expressing cAMP sensitive luciferase assessed as inhibition of fixed concentration of GLP1 (7 to 36 residues) amide-induced cAMP accumulation by measuring decrease in GLP-1 maximum response at 0.3 to 10 uM after 90 mins by GloSensor cAMP assay; assay type: functional, cell-based
Procedure, shortened: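 A full GLP-1 (7−36) amide concentration–response curve is run in GLP-1R TREx293 HEK cells with GloSensor cAMP detection. It is repeated in the presence of increasing fixed concentrations of antagonist, and the decrease in the GLP-1 maximal response is followed. n = 3.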

[11] = target: T2, Glucagon-like peptide 1 receptor (Mus musculus) (UniProt O35659); test: Antagonist activity at GLP-1R in C57BL/6J mouse primary islets assessed as inhibition of exendin-4-induced increase in glucose-stimulated insulin secretion at 1 uM after 60 mins by radio-immunoassay
T2 sequence (whole entry): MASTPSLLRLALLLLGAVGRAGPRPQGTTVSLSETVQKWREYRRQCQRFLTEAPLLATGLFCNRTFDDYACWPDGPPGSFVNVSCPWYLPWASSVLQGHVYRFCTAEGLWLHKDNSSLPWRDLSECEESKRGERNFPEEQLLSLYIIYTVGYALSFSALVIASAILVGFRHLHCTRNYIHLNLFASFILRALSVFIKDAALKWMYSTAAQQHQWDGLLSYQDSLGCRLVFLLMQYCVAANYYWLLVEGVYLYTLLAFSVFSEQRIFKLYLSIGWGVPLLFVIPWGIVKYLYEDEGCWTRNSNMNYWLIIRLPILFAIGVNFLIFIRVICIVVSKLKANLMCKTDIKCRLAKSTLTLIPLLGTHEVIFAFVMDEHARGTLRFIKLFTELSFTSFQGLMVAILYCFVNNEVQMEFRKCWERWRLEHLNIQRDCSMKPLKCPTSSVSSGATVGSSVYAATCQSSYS

[12] = target: T3, Cytochrome P450 1A2 (Homo sapiens, UniProt P05177); test: Inhibition of CYP1A2 in human liver microsomes using phenacetin as substrate preincubated for 15 mins followed by NADPH addition measured after 8 mins by LC-MS/MS analysis; assay type: ADME
T3 sequence (P05177 whole entry): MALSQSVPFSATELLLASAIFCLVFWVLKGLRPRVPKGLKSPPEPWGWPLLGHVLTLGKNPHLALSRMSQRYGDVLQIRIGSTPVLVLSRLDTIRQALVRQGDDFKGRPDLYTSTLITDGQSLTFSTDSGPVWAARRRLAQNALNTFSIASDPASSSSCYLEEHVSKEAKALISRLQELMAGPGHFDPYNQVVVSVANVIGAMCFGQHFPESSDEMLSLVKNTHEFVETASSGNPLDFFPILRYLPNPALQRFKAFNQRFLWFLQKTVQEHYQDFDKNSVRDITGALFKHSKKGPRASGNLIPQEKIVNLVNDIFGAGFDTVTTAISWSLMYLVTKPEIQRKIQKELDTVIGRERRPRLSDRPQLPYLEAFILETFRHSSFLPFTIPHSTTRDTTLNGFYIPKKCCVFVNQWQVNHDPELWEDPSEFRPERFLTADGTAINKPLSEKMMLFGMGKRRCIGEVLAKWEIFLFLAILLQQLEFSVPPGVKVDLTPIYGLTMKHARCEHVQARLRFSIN

[13] = target: Cytochrome P450 2C9 (Homo sapiens, UniProt P11712); test: Inhibition of CYP2C9 in human liver microsomes using diclofenac as substrate preincubated for 15 mins followed by NADPH addition measured after 8 mins by LC-MS/MS analysis; assay type: ADME
Chain of Cytochrome P450 2C9 (P11712 whole entry): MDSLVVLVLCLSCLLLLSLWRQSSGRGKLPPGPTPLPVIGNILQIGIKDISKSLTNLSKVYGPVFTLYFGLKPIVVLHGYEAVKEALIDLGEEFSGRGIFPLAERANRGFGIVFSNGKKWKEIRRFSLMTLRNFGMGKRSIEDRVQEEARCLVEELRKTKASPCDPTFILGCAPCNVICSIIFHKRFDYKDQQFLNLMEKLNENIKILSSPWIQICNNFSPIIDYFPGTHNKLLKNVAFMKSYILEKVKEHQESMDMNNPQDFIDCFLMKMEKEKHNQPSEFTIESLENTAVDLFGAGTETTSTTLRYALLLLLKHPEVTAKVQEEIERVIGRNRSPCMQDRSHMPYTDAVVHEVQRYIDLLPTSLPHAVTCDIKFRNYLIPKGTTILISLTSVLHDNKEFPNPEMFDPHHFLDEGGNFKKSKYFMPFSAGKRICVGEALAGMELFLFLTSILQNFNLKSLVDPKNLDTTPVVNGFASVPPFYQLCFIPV

[14] = target: Cytochrome P450 3A4 (Homo sapiens, UniProt P08684); test: Inhibition of CYP3A4 in human liver microsomes using midazolam as substrate preincubated for 15 mins followed by NADPH addition measured after 8 mins by LC-MS/MS analysis; assay type: ADME
Chain of Cytochrome P450 3A4 (P08684 whole entry): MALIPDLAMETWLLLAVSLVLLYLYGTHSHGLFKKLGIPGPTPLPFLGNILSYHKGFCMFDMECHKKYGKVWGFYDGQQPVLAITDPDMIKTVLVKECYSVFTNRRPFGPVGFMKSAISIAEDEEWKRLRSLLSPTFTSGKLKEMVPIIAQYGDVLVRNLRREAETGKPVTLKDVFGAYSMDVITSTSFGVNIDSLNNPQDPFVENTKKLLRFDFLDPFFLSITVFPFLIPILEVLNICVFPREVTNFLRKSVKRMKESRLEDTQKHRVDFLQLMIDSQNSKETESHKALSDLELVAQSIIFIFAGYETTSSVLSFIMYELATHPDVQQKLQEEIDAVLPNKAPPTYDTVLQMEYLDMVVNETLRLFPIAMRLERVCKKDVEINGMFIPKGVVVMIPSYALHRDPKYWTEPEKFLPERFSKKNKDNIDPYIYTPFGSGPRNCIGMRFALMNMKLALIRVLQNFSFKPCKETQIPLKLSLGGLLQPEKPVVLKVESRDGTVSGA

[15] = target: Cytochrome P450 2D6 (Homo sapiens, UniProt P10635); test: Inhibition of CYP2D6 in human liver microsomes using dextromethorphan as substrate preincubated for 15 mins followed by NADPH addition measured after 8 mins by LC-MS/MS analysis; assay type: ADME
Chain of Cytochrome P450 2D6 (P10635 whole entry): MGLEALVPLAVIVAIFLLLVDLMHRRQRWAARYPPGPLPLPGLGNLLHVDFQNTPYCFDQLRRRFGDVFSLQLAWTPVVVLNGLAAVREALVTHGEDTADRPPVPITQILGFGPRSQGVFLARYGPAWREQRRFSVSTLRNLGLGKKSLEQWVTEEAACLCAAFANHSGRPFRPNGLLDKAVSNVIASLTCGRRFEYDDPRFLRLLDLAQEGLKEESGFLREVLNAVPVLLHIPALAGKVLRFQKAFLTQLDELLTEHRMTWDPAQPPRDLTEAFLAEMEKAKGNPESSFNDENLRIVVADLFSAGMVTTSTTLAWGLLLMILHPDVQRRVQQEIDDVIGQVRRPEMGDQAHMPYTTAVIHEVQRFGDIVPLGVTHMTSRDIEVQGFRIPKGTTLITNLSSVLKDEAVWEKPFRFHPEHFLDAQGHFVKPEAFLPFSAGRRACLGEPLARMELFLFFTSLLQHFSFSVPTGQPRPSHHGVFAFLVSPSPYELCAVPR

[16] = Fraction unbound in rat plasma at 5 uM after 4 hrs by LC-MS/MS based equilibrium dialysis method; assay type: ADME, cell-free
[17] = Fraction unbound in human plasma at 5 uM after 4 hrs by LC-MS/MS based equilibrium dialysis method; assay type: ADME, cell-free
[18] = Drug uptake in Sprague-Dawley rat plasma at 3 mg/kg via oral gavage after 1 hr by LC-MS/MS analysis; assay type: ADME, organism-based
Procedure, shortened: (§4)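 Rat distribution study: single 3 mg/kg oral dose. Plasma (ng/mL) and brain concentrations are measured at 1 h, and brain/plasma Kp is calculated from them.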

[19] = Drug uptake in Sprague-Dawley rat brain at 3 mg/kg via oral gavage after 1 hr by LC-MS/MS analysis; assay type: ADME, organism-based; settings: read-out: Drug uptake; procedure, shortened: as §4
[20] = Ratio of drug level in Sprague-Dawley rat brain to plasma at 3 mg/kg via oral gavage after 1 hr by LC-MS/MS analysis; assay type: ADME, organism-based; procedure, shortened: as §4
[21] = test system: Rattus norvegicus; test: Decrease in blood insulin level in Sprague-Dawley rat at 10 mg/kg, po pretreated for 30 mins followed by glucose challenge measured up to 150 mins by oral glucose tolerance test; assay type: functional, organism-based
Procedure, shortened: (§5)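 OGTT in male Sprague-Dawley rats with surgically implanted carotid cannulae, randomized to compound (10 mg/kg po) or vehicle. Dosing is 30 min before a 2 g/kg glucose gavage at time 0. Carotid blood is sampled at intervals for whole blood glucose and insulin.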

[22] = test system: Rattus norvegicus; test: Increase in blood glucose level in Sprague-Dawley rat at 10 mg/kg, po pretreated for 30 mins followed by glucose challenge measured up to 150 mins by oral glucose tolerance test; assay type: functional, organism-based; procedure, shortened: as §5
[23] = target: T1, Glucagon-like peptide 1 receptor; test: Antagonist activity at GLP-1R (unknown origin)

Cn1c2c(c(=O)n(C)c1=O)C(C(F)(F)F)(C(F)(F)F)NC(c1ccc(Cl)cc1)=N2
IC50 [1]: 0.65 µM
IC50 [2]: 0.69 µM
Emin [3]: 20.9%
Emin [4]: 19.7%
clearance [5]: 4.79 mL/min/kg
half-life [6]: 9.78 h
Vd [7]: 3.57 L/kg
bioavailability [8]: 50%
IC50 [9]: > 30 µM
inhibition [10]: Dose-dependent effect
inhibition [11]: Active
IC50 [12]: 4.01 µM
IC50 [13]: 0.41 µM
IC50 [14]: > 30 µM
IC50 [15]: > 30 µM
fraction unbound at 4 h, 5 µM [16]: 0.011
fraction unbound at 4 h, 5 µM [17]: 0.007
concentration at 1 h [18]: 45 ng/mL
concentration at 1 h [19]: 65.1 ng/g
Kp at 1 h [20]: 1.45
Activity [21]: Active
Activity [22]: Active

O=c1[nH]c(=O)n(Cc2ccccc2)c2c1C(C(F)(F)F)(C(F)(F)F)N=C(c1cccs1)N2
IC50 [1]: 1.3 µM
IC50 [2]: 1.5 µM
Emin [3]: 36.2%
Emin [4]: 32%

COc1ccc2c(c1)N(c1ccccc1F)C(=O)[C@@]2(CCC(=O)O)NC(=O)c1cc2ccccc2cn1
IC50 [23]: 21 µM

Cn1c2c(c(=O)n(C)c1=O)C(C(F)(F)F)(C(F)(F)F)N=C(c1cccc([N+](=O)[O-])c1)N2
IC50 [1]: 0.61 µM
IC50 [2]: 0.69 µM
Emin [3]: 16.4%
Emin [4]: 15.5%
clearance [5]: 3.64 mL/min/kg
half-life [6]: 0.7 h
Vd [7]: 0.22 L/kg
IC50 [9]: > 30 µM
inhibition [10]: Dose-dependent effect
inhibition [11]: Active
IC50 [12]: 25 µM
IC50 [13]: 0.47 µM
IC50 [14]: > 30 µM
IC50 [15]: 21.2 µM
fraction unbound at 4 h, 5 µM [16]: 0.005
fraction unbound at 4 h, 5 µM [17]: 0.005
concentration at 1 h [18]: 76.7 ng/mL
concentration at 1 h [19]: 2.4 ng/g
Kp at 1 h [20]: 0.02

COc1cccc(C2=NC(C(F)(F)F)(C(F)(F)F)c3c(n(CC(C)C)c(=O)[nH]c3=O)N2)c1
IC50 [1]: 7.2 µM
IC50 [2]: 7.2 µM
Emin [3]: 22.7%
Emin [4]: 26.4%

COc1cccc(C2=NC(C(F)(F)F)(C(F)(F)F)c3c(n(-c4ccc(Cl)cc4)c(=O)[nH]c3=O)N2)c1
IC50 [1]: 5.9 µM
IC50 [2]: 5.8 µM
Emin [3]: 16.8%
Emin [4]: 23.9%
clearance [5]: 36.4 mL/min/kg
half-life [6]: 2.42 h
Vd [7]: 0.69 L/kg
bioavailability [8]: 100%
IC50 [9]: > 30 µM
IC50 [12]: > 30 µM
IC50 [13]: 3.78 µM
IC50 [14]: 16.4 µM
IC50 [15]: 8.13 µM
fraction unbound at 4 h, 5 µM [16]: 0.002
fraction unbound at 4 h, 5 µM [17]: 0.003
concentration at 1 h [18]: 1140 ng/mL
concentration at 1 h [19]: 37.1 ng/g
Kp at 1 h [20]: 0.03
